Results: publication PMC12782866 (Biomolecules & Therapeutics, 2025)
pIC50: −log10 of the molar value. “Also recorded” adds a separate entry of the source.

Columns and labels:
[1] = Comparative 14-day repeated-dose toxicity study with BAY964; type: in vivo, male ICR mice; conditions: for exposure multiple: reference not defined
Outline: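 Male ICR mice were dosed orally once daily for 14 days under GLP. Prodrug arm: 30, 100 or 300 mg/kg in 0.1% kolliphor EL (vehicle n=6; dose groups 6 main + 3 TK). Comparator arm: 30-1000 mg/kg, with 30 mg/kg given only as single-dose TK. Endpoints were clinical signs, body weight, food/water intake, haematology, serum chemistry, organ weights and H&E histopathology. TK was sampled on days 1 and 14.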

hERG channel = hERG channel (Homo sapiens, UniProt Q12809); experiment: hERG channel inhibition, in vitro; type: biochemical; conditions: read-out: hERG IC50
Chain of hERG channel (Q12809 whole entry): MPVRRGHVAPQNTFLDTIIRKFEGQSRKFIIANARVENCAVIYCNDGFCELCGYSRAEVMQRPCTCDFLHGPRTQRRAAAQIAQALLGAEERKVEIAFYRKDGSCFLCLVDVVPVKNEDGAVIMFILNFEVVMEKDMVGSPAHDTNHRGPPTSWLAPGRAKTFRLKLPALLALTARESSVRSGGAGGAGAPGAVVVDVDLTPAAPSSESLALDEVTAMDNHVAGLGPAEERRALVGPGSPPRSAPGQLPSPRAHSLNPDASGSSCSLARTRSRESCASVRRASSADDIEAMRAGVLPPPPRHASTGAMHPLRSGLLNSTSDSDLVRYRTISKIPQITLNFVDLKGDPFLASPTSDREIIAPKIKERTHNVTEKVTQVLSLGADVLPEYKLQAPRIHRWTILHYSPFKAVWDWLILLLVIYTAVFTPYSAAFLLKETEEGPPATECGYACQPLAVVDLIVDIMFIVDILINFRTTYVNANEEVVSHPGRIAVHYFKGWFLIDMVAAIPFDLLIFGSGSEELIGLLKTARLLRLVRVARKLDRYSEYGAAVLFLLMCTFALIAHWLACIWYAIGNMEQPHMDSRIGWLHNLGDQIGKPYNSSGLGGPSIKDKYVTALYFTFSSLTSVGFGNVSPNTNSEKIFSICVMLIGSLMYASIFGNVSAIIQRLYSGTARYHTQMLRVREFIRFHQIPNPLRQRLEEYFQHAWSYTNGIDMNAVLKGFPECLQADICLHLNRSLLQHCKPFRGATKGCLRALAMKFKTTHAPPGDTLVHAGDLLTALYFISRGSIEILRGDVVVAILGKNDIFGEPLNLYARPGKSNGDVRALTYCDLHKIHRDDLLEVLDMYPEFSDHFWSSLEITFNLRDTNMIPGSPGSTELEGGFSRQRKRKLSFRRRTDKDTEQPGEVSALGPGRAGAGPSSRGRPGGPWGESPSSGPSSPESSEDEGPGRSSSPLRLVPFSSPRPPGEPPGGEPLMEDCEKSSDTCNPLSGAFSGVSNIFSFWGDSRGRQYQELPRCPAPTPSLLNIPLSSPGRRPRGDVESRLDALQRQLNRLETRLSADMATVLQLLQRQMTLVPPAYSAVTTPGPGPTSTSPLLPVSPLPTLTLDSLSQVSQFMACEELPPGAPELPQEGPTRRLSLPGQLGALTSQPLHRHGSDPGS

Which toxicological findings ([1]; 100 mg/kg, 14 days) does the source give for `C[C@@H](CO)NC(=O)c1cc(-c2ccc(Cl)cc2)nn(-c2cnn(C)c2)c1=O` [BAY964] here?
The toxicological findings was “MCHC ↓, TG ↓, liver, spleen”.

What about the exposure multiple ([1]; 100 mg/kg) of the same molecule?
The exposure multiple was 1.9 ×.

What about the toxicological findings ([1]; 300 mg/kg, 14 days) of the same molecule?
The toxicological findings was “liver, spleen; hematological changes”.

What about the exposure multiple ([1]; 300 mg/kg) of the same molecule?
Its exposure multiple is 3.6 ×.

What about the toxicological findings ([1]; 1000 mg/kg, 14 days) of the same molecule?
Its toxicological findings is “gastrointestinal, liver, spleen, kidney lesions”.

And the exposure multiple ([1]; 1000 mg/kg)?
Its exposure multiple is 7.0 ×.

What about the Target organ ([1]; 100-1000 mg/kg, 14 days) of the same molecule?
Its Target organ is “liver, spleen, gastrointestinal tract, and kidney; also recorded: Liver, spleen, GI tract, kidney”.

And the pIC50 (hERG channel)?
The pIC50 was under 5.00.
